Reference: ChEMBL document CHEMBL3774382, “Design and synthesis of small molecule-sulfotyrosine mimetics that inhibit HIV-1 entry” (Bioorg Med Chem, 2016)

tested on: Human immunodeficiency virus 1; experiment: Antiviral activity against HIV1 dual CXCR4/CCR5-tropic strain 89.6 infected in human 293T cells after 48 hrs by neutralization assay; format: functional, organism-based; conditions: Human immunodeficiency virus 1, 89.6, HEK-293T
How it was run: (§1)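 Env-pseudotyped virus made by transfecting 293T cells with SG3denv plus an HIV-1 env plasmid. Medium changed at 24 h, supernatant harvested at 48 h, 0.45 μm filtered, stored at −80 °C. Two-fold serial inhibitor dilutions mixed with virus, then TZM-bl cells added. Incubated at 37 °C, 5% CO₂, fresh medium at 24 h. Luciferase read after lysis at 48 h post-infection. Single round. Tested up to 400 μM.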

In order of rising IC50:
1. COc1ccc(OC)c(-c2csc(N3N=C(c4ccccc4)/C(=N/Nc4ccc5c(S(=O)(=O)O)cc(S(=O)(=O)O)cc5c4)C3=O)n2)c1  2.9 µM
2. COc1ccc(-c2csc(N3N=C(c4ccccc4)/C(=N/Nc4ccc5c(S(=O)(=O)O)cc(S(=O)(=O)O)cc5c4)C3=O)n2)cc1  3.2 µM
3. O=C1/C(=N\Nc2ccc3c(S(=O)(=O)O)cc(S(=O)(=O)O)cc3c2)C(c2ccccc2)=NN1c1nc(-c2ccccc2)cs1  8.4 µM
4. COc1ccc(-c2csc(N3N=C(COc4ccccc4)/C(=N/Nc4ccc5c(S(=O)(=O)O)cc(S(=O)(=O)O)cc5c4)C3=O)n2)cc1  14.6 µM
5. O=C1/C(=N\Nc2ccc3c(S(=O)(=O)O)cc(S(=O)(=O)O)cc3c2)C(c2ccccc2)=NN1c1nc(-c2ccc(OC(F)(F)F)cc2)cs1  14.8 µM
6. CC1=NN(c2nc(-c3ccccc3)cs2)C(=O)/C1=N\Nc1ccc2c(S(=O)(=O)O)cc(S(=O)(=O)O)cc2c1  101 µM

biological target: not listed separately; experiment: Binding affinity to HIV immobilized envelop gp120 at 80 to 350 uM by surface plasmon resonance analysis; parameters: species or system Human immunodeficiency virus; conditions: not given

In order of falling Kd:
1. O=C1/C(=N\Nc2ccc3c(S(=O)(=O)O)cc(S(=O)(=O)O)cc3c2)C(c2ccccc2)=NN1c1nc(-c2ccccc2)cs1  350 µM
2. COc1ccc(-c2csc(N3N=C(c4ccccc4)/C(=N/Nc4ccc5c(S(=O)(=O)O)cc(S(=O)(=O)O)cc5c4)C3=O)n2)cc1  80 µM

tested on: Human immunodeficiency virus 1; experiment: Antiviral activity against HIV1 CCR5-tropic strain YU2 infected in human 293T cells after 48 hrs by neutralization assay; format: functional, cell-based; conditions: Human immunodeficiency virus 1, isolate YU2, HEK-293T; how it was run: as §1

In order of rising IC50:
1. COc1ccc(-c2csc(N3N=C(c4ccccc4)/C(=N/Nc4ccc5c(S(=O)(=O)O)cc(S(=O)(=O)O)cc5c4)C3=O)n2)cc1  24.7 µM
2. COc1ccc(OC)c(-c2csc(N3N=C(c4ccccc4)/C(=N/Nc4ccc5c(S(=O)(=O)O)cc(S(=O)(=O)O)cc5c4)C3=O)n2)c1  30.7 µM
3. O=C1/C(=N\Nc2ccc3c(S(=O)(=O)O)cc(S(=O)(=O)O)cc3c2)C(c2ccccc2)=NN1c1nc(-c2ccccc2)cs1  43.7 µM
4. O=C1/C(=N\Nc2ccc3c(S(=O)(=O)O)cc(S(=O)(=O)O)cc3c2)C(c2ccccc2)=NN1c1nc(-c2ccc(OC(F)(F)F)cc2)cs1  52.8 µM
5. COc1ccc(-c2csc(N3N=C(COc4ccccc4)/C(=N/Nc4ccc5c(S(=O)(=O)O)cc(S(=O)(=O)O)cc5c4)C3=O)n2)cc1  62.4 µM
6. O=C1/C(=N\Nc2cc(S(=O)(=O)O)cc3cc(S(=O)(=O)O)cc(S(=O)(=O)O)c23)C(c2ccccc2)=NN1c1nc(-c2ccc(C(F)(F)F)cc2)cs1  80.6 µM
7. CC1=NN(c2nc(-c3ccccc3)cs2)C(=O)/C1=N\Nc1ccc2c(S(=O)(=O)O)cc(S(=O)(=O)O)cc2c1  137 µM

tested on: Human immunodeficiency virus 1; experiment: Antiviral activity against HIV1 JRCSF infected in human 293T cells after 48 hrs by neutralization assay; format: functional, cell-based; conditions: Human immunodeficiency virus 1, JRCSF ISOLATE, HEK-293T; how it was run: as §1

In order of rising IC50:
1. COc1ccc(OC)c(-c2csc(N3N=C(c4ccccc4)/C(=N/Nc4ccc5c(S(=O)(=O)O)cc(S(=O)(=O)O)cc5c4)C3=O)n2)c1  9.9 µM
2. COc1ccc(-c2csc(N3N=C(c4ccccc4)/C(=N/Nc4ccc5c(S(=O)(=O)O)cc(S(=O)(=O)O)cc5c4)C3=O)n2)cc1  10.2 µM
3. COc1ccc(-c2csc(N3N=C(COc4ccccc4)/C(=N/Nc4ccc5c(S(=O)(=O)O)cc(S(=O)(=O)O)cc5c4)C3=O)n2)cc1  24.1 µM
4. O=C1/C(=N\Nc2ccc3c(S(=O)(=O)O)cc(S(=O)(=O)O)cc3c2)C(c2ccccc2)=NN1c1nc(-c2ccc(OC(F)(F)F)cc2)cs1  29.8 µM
5. O=C1/C(=N\Nc2ccc3c(S(=O)(=O)O)cc(S(=O)(=O)O)cc3c2)C(c2ccccc2)=NN1c1nc(-c2ccccc2)cs1  30.7 µM
6. O=C1/C(=N\Nc2cc(S(=O)(=O)O)cc3cc(S(=O)(=O)O)cc(S(=O)(=O)O)c23)C(c2ccccc2)=NN1c1nc(-c2ccc(C(F)(F)F)cc2)cs1  30.8 µM
7. CC1=NN(c2nc(-c3ccccc3)cs2)C(=O)/C1=N\Nc1ccc2c(S(=O)(=O)O)cc(S(=O)(=O)O)cc2c1  64.8 µM

tested on: Human immunodeficiency virus 1; experiment: Antiviral activity against HIV1 CXCR4-tropic strain HxB2 infected in human 293T cells after 48 hrs by neutralization assay; format: functional, organism-based; conditions: Human immunodeficiency virus 1, HxB2, HEK-293T; how it was run: as §1

In order of rising IC50:
1. COc1ccc(OC)c(-c2csc(N3N=C(c4ccccc4)/C(=N/Nc4ccc5c(S(=O)(=O)O)cc(S(=O)(=O)O)cc5c4)C3=O)n2)c1  2.5 µM
2. O=C1/C(=N\Nc2ccc3c(S(=O)(=O)O)cc(S(=O)(=O)O)cc3c2)C(c2ccccc2)=NN1c1nc(-c2ccccc2)cs1  3.6 µM
3. COc1ccc(-c2csc(N3N=C(c4ccccc4)/C(=N/Nc4ccc5c(S(=O)(=O)O)cc(S(=O)(=O)O)cc5c4)C3=O)n2)cc1  7.5 µM
4. COc1ccc(-c2csc(N3N=C(COc4ccccc4)/C(=N/Nc4ccc5c(S(=O)(=O)O)cc(S(=O)(=O)O)cc5c4)C3=O)n2)cc1  9.4 µM
5. O=C1/C(=N\Nc2ccc3c(S(=O)(=O)O)cc(S(=O)(=O)O)cc3c2)C(c2ccccc2)=NN1c1nc(-c2ccc(OC(F)(F)F)cc2)cs1  14.2 µM
6. O=C1/C(=N\Nc2cc(S(=O)(=O)O)cc3cc(S(=O)(=O)O)cc(S(=O)(=O)O)c23)C(c2ccccc2)=NN1c1nc(-c2ccc(C(F)(F)F)cc2)cs1  28.9 µM
7. CC1=NN(c2nc(-c3ccccc3)cs2)C(=O)/C1=N\Nc1ccc2c(S(=O)(=O)O)cc(S(=O)(=O)O)cc2c1  51.1 µM

tested on: Human immunodeficiency virus 1; experiment: Antiviral activity against HIV1 NL4-3 infected in human 293T cells after 48 hrs by neutralization assay; format: functional, organism-based; conditions: Human immunodeficiency virus 1, NL4-3, HEK-293T; how it was run: as §1

In order of rising IC50:
1. COc1ccc(OC)c(-c2csc(N3N=C(c4ccccc4)/C(=N/Nc4ccc5c(S(=O)(=O)O)cc(S(=O)(=O)O)cc5c4)C3=O)n2)c1  3.6 µM
2. COc1ccc(-c2csc(N3N=C(c4ccccc4)/C(=N/Nc4ccc5c(S(=O)(=O)O)cc(S(=O)(=O)O)cc5c4)C3=O)n2)cc1  5.8 µM
3. O=C1/C(=N\Nc2ccc3c(S(=O)(=O)O)cc(S(=O)(=O)O)cc3c2)C(c2ccccc2)=NN1c1nc(-c2ccccc2)cs1  7.1 µM
4. O=C1/C(=N\Nc2ccc3c(S(=O)(=O)O)cc(S(=O)(=O)O)cc3c2)C(c2ccccc2)=NN1c1nc(-c2ccc(OC(F)(F)F)cc2)cs1  10.7 µM
5. COc1ccc(-c2csc(N3N=C(COc4ccccc4)/C(=N/Nc4ccc5c(S(=O)(=O)O)cc(S(=O)(=O)O)cc5c4)C3=O)n2)cc1  11.2 µM
6. CC1=NN(c2nc(-c3ccccc3)cs2)C(=O)/C1=N\Nc1ccc2c(S(=O)(=O)O)cc(S(=O)(=O)O)cc2c1  33.1 µM

tested on: 293T; experiment: Inhibition of envelope gp120 in CCR5-tropic HIV1 YU2 infected in human 293T cells assessed as dose reduction index ratio at 1: 10 at 1:10 inhibitor to CCR5 Nt sulfated peptide (2 to 18) by single round neutralization assay; format: cell-based; conditions: Human immunodeficiency virus type 1 (isolate YU2)
How it was run: (§2)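 Single-round YU2 pseudovirus neutralization in TZM-bl cells with luciferase read-out. Virus treated with inhibitor alone, with sulfated CCR5 N-terminal peptide 2–18 alone, or with a constant-ratio mixture, two-fold serial dilutions starting near 30× the single-agent IC₅₀. The ratio approximates the ratio of single-agent IC₅₀s. Analysed by the Chou–Talalay method. DRI is IC₅₀ alone divided by IC₅₀ in combination. CI below 1, equal to 1 and above 1 mean synergy, additivity and antagonism.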

Work on `COc1ccc(-c2csc(N3N=C(c4ccccc4)/C(=N/Nc4ccc5c(S(=O)(=O)O)cc(S(=O)(=O)O)cc5c4)C3=O)n2)cc1` yielded a Ratio of 1.3.

tested on: 293T; experiment: Inhibition of envelope gp120 in CCR5-tropic HIV1 YU2 infected in human 293T cells assessed as combination index at 1: 10 at 1:10 inhibitor to CCR5 Nt sulfated peptide (2 to 18) by single round neutralization assay; format: cell-based; conditions: Human immunodeficiency virus type 1 (isolate YU2); how it was run: as §2

Work on `COc1ccc(-c2csc(N3N=C(c4ccccc4)/C(=N/Nc4ccc5c(S(=O)(=O)O)cc(S(=O)(=O)O)cc5c4)C3=O)n2)cc1` yielded a CI of 2.3.

tested on: not listed separately; experiment: Cytotoxicity against human TZM-bl cells; format: cell-based; conditions: read-out: LC50 (the source's name)

With `COc1ccc(-c2csc(N3N=C(c4ccccc4)/C(=N/Nc4ccc5c(S(=O)(=O)O)cc(S(=O)(=O)O)cc5c4)C3=O)n2)cc1` the CC50 was 200 µM.

tested on: not listed separately; experiment: Cytotoxicity against human TZM-bl cells at 500 uM; format: cell-based; conditions: not given

With `COc1ccc(OC)c(-c2csc(N3N=C(c4ccccc4)/C(=N/Nc4ccc5c(S(=O)(=O)O)cc(S(=O)(=O)O)cc5c4)C3=O)n2)c1` the Activity was “Non-toxic”.

tested on: not listed separately; experiment: Therapeutic index, ratio of LC50 for human TZM-bl cells to IC50 for HIV1; format: cell-based; conditions: read-out: TI

In order of falling selectivity ratio:
1. COc1ccc(OC)c(-c2csc(N3N=C(c4ccccc4)/C(=N/Nc4ccc5c(S(=O)(=O)O)cc(S(=O)(=O)O)cc5c4)C3=O)n2)c1  16
2. COc1ccc(-c2csc(N3N=C(c4ccccc4)/C(=N/Nc4ccc5c(S(=O)(=O)O)cc(S(=O)(=O)O)cc5c4)C3=O)n2)cc1  10

tested on: not listed separately; experiment: Cytotoxicity against human TZM-bl cells at 200 to 500 uM; format: cell-based; conditions: not given

With `COc1ccc(-c2csc(N3N=C(c4ccccc4)/C(=N/Nc4ccc5c(S(=O)(=O)O)cc(S(=O)(=O)O)cc5c4)C3=O)n2)cc1` the Activity was “Toxic”.
